This is a sample that favours compounds with a hit; in the whole collection about 3.1% have one here.
INS-1E GSIS act – GLuc luminescence reporter in INS-1E cells, primary screen for activators of glucose-dependent secretion of insulin | INS-1E GLuc reporter insulin secretion, 2-3 h | activation, % at 16.6 µM | 370,000 tested, 0.61% active | AID 743287, 2014;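 active = lowest replicate activation of at least 40%, so every replicate reaches that level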;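 also: 0% = median of neutral control wells and 100% = median of IBMX positive control wells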
F508del corr – F508del CFTR correction, initial screen, CFBE line, single point; CFBE cells, YFP halide quenching; stimulated with forskolin plus potentiator P3; % fluorescence drop versus neutral controls; activity (quench increase), % at 7.58 µM; 350,000 tested, 0.36% active; AID 720511, 2013;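 active = mean added fluorescence quench of at least 8% versus neutral control, with both replicates also reaching 8%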;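 also: cells transiently co-express mutant CFTR-F508del with the halide-sensitive YFP; corrector assay measuring rescue of mutant channel to the surface after 24 h compound exposure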
Cneo AK release – Cryptococcus neoformans cell lysis inducers, primary screen, AK release luminescence, single concentration | C. neoformans lysis, adenylate kinase release luminescence, 4 h; normalised: neutral wells 0, clomiphene wells 100 | 360,000 tested, 0.2% active | lysis activity, % at 15 µM;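 active = mean lysis activity across replicates of at least 80%, whatever share of replicates individually reach that level; inactive = mean lysis activity below 80%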
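Assay system: C. neoformans cells. Amount: yeast cell density of 5 × 10^6 cells/mL. Technique: AK luminescence. Buffer or medium: YPD. Times: static 4 h at 37 °C with compound, 1 h detection. Dosing: single-point compound dose. Read-out: lysis from increased AK signal.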
miR-122 sensor – miR-122 Renilla sensor signal increase in Huh7, primary screen, miR-122 inhibitor project, cell-based, single point, plate reader. Huh7 miR-122 Renilla luciferase sensor, 48 h; neutral wells = 0, positive control = 100. activation (reporter increase), % at 12.5 µM. 340,000 tested, 0.3% active. AID 602342, 2012;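 active = mean replicate activation score at least 90 and every replicate individually at or above 90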;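 also: higher luciferase means less miR-122 activity so hits act as miR-122 inhibitors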
HIV Env fusion – inhibitors of HIV-1 Env-driven cell-cell fusion, primary screen, HeLa-JRFL effector, CEM21 target cells, luciferase | AID 651610, 2012 | 360,000 tested, 1.1% active | inhibition, % at 12.3 µM;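 active = mean replicate inhibition score of at least 50 and every replicate individually at or above 50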;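 also: 0% = plate neutral controls and 100% = maraviroc near 300 nM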
rRNA inh HTS – reduced GFP signal of wild-type E. coli, primary screen, bacterial rRNA inhibitor project, GFP/RFP fluorescence, OD600, single point. E. coli WT GFP vs humanized-ribosome RFP mutants, 24 h; hits give low values; DMSO median 0, no signal -100. AID 720706, 2013. GFP signal change (wild-type ribosome), % (test concentration not listed). 350,000 tested, 1.6% active;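 active = significant combined selectivity score with lowered wild-type GFP, culture density cut under 30%, mutant RFP and density less affected; inactive = any of these conditions unmet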
* = called active by the depositor; nt = no result shown; [ ] = remark or other dose.

SMILES	INS-1E GSIS act	F508del corr	Cneo AK release	miR-122 sensor	HIV Env fusion	rRNA inh HTS
COc1cc(C)c(NC(=S)Nc2ccc(Cl)c(Cl)c2)cc1OC	3	nt	nt	nt	9	-28*
COc1cccc(OC)c1OCC(O)CN1CCN(c2ccccc2)CC1 (stereo not given)	nt	nt	-1	1	nt	nt
C[C@@H]1CN([C@@H](C)CO)C(=O)c2cccc(NC(=O)Nc3ccc(F)cc3)c2O[C@@H]1CN(C)S(=O)(=O)c1ccccc1	-8	-1	-4	3[16.7 µM]	25[16.7 µM]	0
C[C@@H]1CN([C@H](C)CO)C(=O)c2cc(NC(=O)Nc3cccc4ccccc34)ccc2O[C@@H]1CN(C)Cc1ccccc1	-11	2	2	-2[16.7 µM]	24[16.7 µM]	-4
COc1ccc2c(c1)[C@@]1(OCCC=C[C@H]1C)C(=O)N2CC1CC1	53*	1	nt	nt	27	28
CO[C@H]1CN(C)C(=O)c2ccc(NC(C)=O)cc2OC[C@@H](C)N(CCc2ccccc2)C[C@H]1C	5	-1	4	9[16.7 µM]	nt	0
Cc1ccc(S(=O)(=O)/N=C(/Nc2c(C)cccc2C)c2ccccc2)cc1	-16	2	0	19	7	-36*
COc1cc(NC(=O)C/C(C)=N/NC(=O)C(=O)NCCO)c(OC)cc1Cl	10	0	nt	nt	7	-52*
C[C@@H]1CN([C@@H](C)CO)C(=O)c2cc(NS(C)(=O)=O)ccc2O[C@@H](C)CCCCO[C@@H]1CN(C)Cc1ccc2c(c1)OCO2	30	-2	4	4[16.7 µM]	-30[16.7 µM]	-2
COc1ccc(NS(=O)(=O)c2cccc(C(=O)NNC(=O)CNC(=O)c3ccccc3F)c2)cc1	-4	-3	-1	-9	nt	1
C[C@@H]1CN([C@@H](C)CO)C(=O)c2cccc(NC(=O)Nc3ccccc3)c2O[C@H]1CN(C)Cc1ccc(C(F)(F)F)cc1	0	-1	0	115*[16.7 µM]	-9[16.7 µM]	-4
O=C(Cn1c2[n+](c3ccc(C(F)(F)F)cc31)CCCCC2)Nc1ccccc1	9	nt	nt	nt	-10	-24
Cc1cc(C(=O)N/N=C/c2ccc(-c3cccc([N+](=O)[O-])c3)o2)n[nH]1	35	2	0	1	-10	8
C[C@@H]1CN([C@H](C)CO)C(=O)c2cc(NC(=O)CCCN(C)C)ccc2O[C@@H](C)CCCCO[C@H]1CN(C)C(=O)CCCN(C)C	10	1	nt	nt	nt	4
Cc1ccccc1C(=O)NNC(=S)NC(=O)COc1ccccc1	3	-4	nt	nt	nt	-22*
CCOc1ccc(S(=O)(=O)N2CCCCC2)cc1NC(=O)c1ccccc1	7	12*	-1	0	nt	9
O=C(Nc1ccc(F)cc1F)c1cccc(C(=O)Nc2ccc(F)cc2F)n1	6	-2	-2	nt	58*	-10
O=C(c1ccccc1)N1CC(=O)N2[C@H](CO)[C@@H](c3ccc(C#CCC4CCCC4)cc3)[C@@H]2C1	-12	1	nt	nt	nt	8
CO[C@@H]1CN(C)C(=O)c2ccc(NC(C)=O)cc2OC[C@@H](C)N(C(=O)c2cccnc2)C[C@H]1C	10	0	-2	-1[16.7 µM]	nt	2
COc1ccc(CNC(=O)C(c2ccco2)N(C(=O)c2csnn2)c2cccc(C)c2C)cc1 (stereo not given)	nt	nt	1	97*	nt	nt
C[C@@H]1CN([C@H](C)CO)C(=O)c2cc(NC(=O)C3CC3)ccc2O[C@@H]1CN(C)S(=O)(=O)c1ccc(F)cc1	1	4	3	6[16.7 µM]	11[16.7 µM]	0
Cc1cccc(OCC(=O)Nc2cc(NC(=O)COc3cccc(C)c3C)cc(C(=O)O)c2)c1C	3	-2	4	4	-15	-43

Screening data: PubChem BioAssay, Broad Institute
